Activity calls are given as the source filed them. The rule behind the calls is not given here.
Columns and labels:
Vero = assay: Cytotoxicity against African green monkey Vero cells after 72 hrs by MTT assay; type: cell-based; details: Chlorocebus sabaeus
Trypanosoma cruzi [1] = assay: Antitrypanosomal activity against Trypanosoma cruzi Dm28c epimastigotes infected in African green monkey Vero cells after 72 hrs by CPRG/Nonidet reagent based beta-galactosidase reporter gene assay; type: functional, organism-based
How it was run: (§1)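 β-Galactosidase-expressing parasites were exposed to 0–200 μM of compound. Growth inhibition was read from β-galactosidase activity, and IC50 was obtained by nonlinear regression of activity against concentration.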

[2] = Selectivity index, ratio of IC50 for African green monkey Vero cells to IC50 for Trypanosoma cruzi Dm28c amastigotes infected in African green monkey Vero cells; type: toxicity; details: read-out: Ratio IC50
How it was run: (§2)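 Selectivity index is the Vero cell toxicity IC50 divided by the IC50 against the relevant extracellular or intracellular parasite form.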

[3] = Selectivity index, ratio of IC50 for African green monkey Vero cells to IC50 for Trypanosoma cruzi Dm28c trypomastigotes infected in African green monkey Vero cells; type: toxicity; details: read-out: Ratio IC50; how it was run: as §2
[4] = Selectivity index, ratio of IC50 for African green monkey Vero cells to IC50 for Trypanosoma cruzi Dm28c epimastigotes infected in African green monkey Vero cells; type: toxicity; details: read-out: Ratio IC50; how it was run: as §2
Trypanosoma cruzi [5] = assay: Antitrypanosomal activity against Trypanosoma cruzi Dm28c amastigotes infected in African green monkey Vero cells after 48 hrs by CPRG/Nonidet reagent based beta-galactosidase reporter gene assay; type: functional, organism-based; how it was run: as §1
Trypanosoma cruzi [6] = assay: Antitrypanosomal activity against Trypanosoma cruzi Dm28c trypomastigotes infected in African green monkey Vero cells after 24 hrs by CPRG/Nonidet reagent based beta-galactosidase reporter gene assay; type: functional, organism-based; how it was run: as §1
Trypanosoma cruzi [7] = assay: Binding affinity to recombinant Trypanosoma cruzi His/haemaglutinin-tagged BDF3 expressed in Escherichia coli BL21 assessed as compound amplification factor at 75 uM by LC-MS based dynamic combinatorial chemistry analysis
How it was run: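 A dynamic acylhydrazone library was built from six aldehydes and four acylhydrazides (75 μM each) in 100 mM ammonium acetate, pH 6.5, with 3.75 mM aniline. It reached constant composition by about 10 h and was run with or without 100 μM recombinant TcBDF3. Amplification factor is the LC–MS peak area with template divided by the area without template.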

Trypanosoma cruzi [8] = assay: Binding affinity to recombinant Trypanosoma cruzi His/haemaglutinin-tagged BDF3 expressed in Escherichia coli BL21 at 100 uM by fluorescence spectra analysis
How it was run: (§3)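 Intrinsic tryptophan (W117) fluorescence spectra were recorded for 10 μM recombinant TcBDF3 in 100 mM ammonium acetate, pH 6.5, alone and with increasing ligand; building blocks were tested at 100 μM. Quenching was analyzed by Stern–Volmer, modified Stern–Volmer and double-logarithmic plots, and Kd came from the double-logarithmic plot.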

Trypanosoma cruzi [9] = assay: Binding affinity to recombinant Trypanosoma cruzi His/haemaglutinin-tagged BDF3 Y123A/L130A double mutant expressed in Escherichia coli BL21 assessed as change in melting temperature at 10 uM by SYPRO orange based thermal shift assay
[10] = (§4) Binding affinity to recombinant Trypanosoma cruzi His/haemaglutinin-tagged BDF3 expressed in Escherichia coli BL21 by fluorescence spectra analysis; how it was run: as §3
Trypanosoma cruzi [11] = assay: Binding affinity to recombinant Trypanosoma cruzi His/haemaglutinin-tagged BDF3 Y123A/L130A double mutant expressed in Escherichia coli BL21 by fluorescence spectra analysis
How it was run: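 Intrinsic tryptophan fluorescence of 10 μM recombinant protein in 100 mM ammonium acetate, pH 6.5, measured with and without the hydrazone dynamic library. Maximum emission was normalized and compared.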

Trypanosoma cruzi [12] = assay: Binding affinity to recombinant Trypanosoma cruzi His/haemaglutinin-tagged BDF3 Y123A/L130A double mutant expressed in Escherichia coli BL21 by LC-MS based dynamic combinatorial chemistry analysis
How it was run: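 Dynamic library of six aldehydes and four acylhydrazides (75 μM each) in 100 mM ammonium acetate, pH 6.5, with 3.75 mM aniline, equilibrated about 10 h, with and without 100 μM recombinant protein. Read-out: LC–MS peak areas. Amplification factor = peak area in templated library ÷ peak area in untemplated library.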

Trypanosoma cruzi [13] = assay: Binding affinity to recombinant Trypanosoma cruzi His/haemaglutinin-tagged BDF3 expressed in Escherichia coli BL21 assessed as change in melting temperature at 10 uM by SYPRO orange based thermal shift assay
Trypanosoma cruzi [14] = assay: as §4; how it was run: as §3
Trypanosoma cruzi [15] = assay: Binding affinity to recombinant Trypanosoma cruzi His/haemaglutinin-tagged BDF3 expressed in Escherichia coli BL21 assessed as change in melting temperature by SYPRO orange based thermal shift assay
Trypanosoma cruzi [16] = assay: Antitrypanosomal activity against Trypanosoma cruzi Dm28c […] infected in African green monkey Vero cells at 25 uM after 48 hrs by CPRG/Nonidet reagent based beta-galactosidase reporter gene assay; type: functional, organism-based

| Structure (SMILES) | fold change (FC) (Trypanosoma cruzi [7]) | also measured |
| --- | --- | --- |
| CC1CS(=O)(=O)CCN1/N=C/c1ccc([N+](=O)[O-])o1 (stereo not drawn) [NIFURTIMOX] |  | IC50 (Vero): 115 µM; IC50 (Trypanosoma cruzi [1]): 8 µM; selectivity ratio [2]: 38; selectivity ratio [3]: 16; selectivity ratio [4]: 14; IC50 (Trypanosoma cruzi [5]): 3 µM; IC50 (Trypanosoma cruzi [6]): 7 µM |
| O=C(N/N=C/c1ccc(CO)o1)c1ccccc1 | < 1 |  |
| O=C(N/N=C/CCC/C=N/NC(=O)c1ccco1)c1ccccc1 | < 1 |  |
| O=C(N/N=C/CCC/C=N/NC(=O)c1cccs1)c1ccco1 | < 1 |  |
| COc1cc(/C=N/NC(=O)c2ccco2)cc(OC)c1OC | < 1 |  |
| O=C(N/N=C/CCC/C=N/NC(=O)c1ccncc1)c1ccncc1 | < 1 |  |
| NNC(=O)c1cccs1 |  | Activity (Trypanosoma cruzi [8]): inactive |
| O=C(N/N=C/c1ccc(CO)o1)c1ccco1 | < 1 |  |
| O=C(N/N=C/CCC/C=N/NC(=O)c1ccncc1)c1ccccc1 | < 1 |  |
| O=C(N/N=C/CCC/C=N/NC(=O)c1ccco1)c1ccco1 | < 1 |  |
| COc1cc(C=O)ccc1O |  | Activity (Trypanosoma cruzi [8]): inactive |
| O=C(Cn1ccnc1[N+](=O)[O-])NCc1ccccc1 [BENZNIDAZOLE] |  | IC50 (Vero): 30.2 µM; IC50 (Trypanosoma cruzi [1]): 18.2 µM; IC50 (Trypanosoma cruzi [5]): 3.92 µM; IC50 (Trypanosoma cruzi [6]): 27.1 µM |
| O=C(N/N=C/CCC/C=N/NC(=O)c1ccco1)c1ccncc1 | < 1 |  |
| O=C(N/N=C/[C@H](O)[C@H](O)[C@H](O)[C@@H](O)CO)c1ccncc1 | 1.5 to 2 |  |
| O=C(N/N=C/c1ccc(CO)o1)c1cccs1 | < 1 |  |
| COc1cc(/C=N/NC(=O)c2ccncc2)ccc1O | < 1 |  |
| O=C(N/N=C/c1ccc(CO)o1)c1ccncc1 | < 1 |  |

| Structure (SMILES) | fold change (FC) (Trypanosoma cruzi [7]) | also measured |
| --- | --- | --- |
| COc1cc(/C=N/NC(=O)c2ccccc2)ccc1O | 1.5 to 2 |  |
| COc1cc(/C=N/NC(=O)c2cccs2)ccc1O | 2.4 | ΔTm (Trypanosoma cruzi [9]): 0.4 °C; IC50 (Vero): > 200 µM; Kd [10]: 1.7 µM; Activity (Trypanosoma cruzi [11]): inactive; Activity (Trypanosoma cruzi [12]): inactive; ΔTm (Trypanosoma cruzi [13]): 3.43 °C; IC50 (Trypanosoma cruzi [1]): 23 µM; selectivity ratio [2]: > 15; selectivity ratio [3]: > 11; selectivity ratio [4]: > 9; IC50 (Trypanosoma cruzi [5]): 13.1 µM; IC50 (Trypanosoma cruzi [6]): 17.8 µM |
| O=C(N/N=C/CCC/C=N/NC(=O)c1cccs1)c1ccccc1 | < 1 |  |
| COc1cc(/C=N/NC(=O)c2ccccc2)cc(OC)c1OC | < 1 |  |
| O=C(O)c1ccc(/C=N/NC(=O)c2cccs2)cc1 | < 1 |  |
| O=C(N/N=C/CCC/C=N/NC(=O)c1ccccc1)c1ccccc1 | < 1 |  |
| O=C(N/N=C/CCC/C=N/NC(=O)c1cccs1)c1cccs1 | 1.5 to 2 |  |
| O=C(O)c1ccc(/C=N/NC(=O)c2ccncc2)cc1 | < 1 |  |
| O=C(N/N=C/[C@H](O)[C@H](O)[C@H](O)[C@@H](O)CO)c1cccs1 | < 1 |  |
| COc1cc(/C=N/NC(=O)c2ccco2)ccc1O | 1.5 to 2 |  |
| O=C(N/N=C/[C@H](O)[C@H](O)[C@H](O)[C@@H](O)CO)c1ccco1 | < 1 |  |
| O=C(O)c1ccc(/C=N/NC(=O)c2ccco2)cc1 | < 1 |  |
| O=C(N/N=C/CCC/C=N/NC(=O)c1cccs1)c1ccncc1 | < 1 |  |
| COc1cc(/C=N/NC(=O)c2ccncc2)cc(OC)c1OC | < 1 |  |
| O=C(O)c1ccc(/C=N/NC(=O)c2ccccc2)cc1 | < 1 |  |
| COc1cc(/C=N/NC(=O)c2cccs2)cc(OC)c1OC | 1.2 | Activity (Trypanosoma cruzi [14]): Active; Activity (Trypanosoma cruzi [15]): Active; Activity (Trypanosoma cruzi [16]): Active |
| O=C(N/N=C/[C@H](O)[C@H](O)[C@H](O)[C@@H](O)CO)c1ccccc1 | 1.5 to 2 |  |

Source: ChEMBL document CHEMBL4266005, “Discovery of a Biologically Active Bromodomain Inhibitor by Target-Directed Dynamic Combinatorial Chemistry” (ACS Med Chem Lett, 2018)
